This is an account of results in ChEMBL document CHEMBL1759963, “Synthesis and biological evaluation of 4-styrylcoumarin derivatives as inhibitors of TNF-α and IL-6 with anti-tubercular activity” (2011).

What all share (format): functional
Assay [1] deals with THP-1. Briefly: Antiinflammatory activity in human THP1 cells assessed as inhibition of LPS-induced TNFalpha production at 10 uM after 24 hrs by ELISA. Conditions: THP-1, 24 h. Put shortly:
(§1)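 THP-1 cells grown in RPMI 1640 with 10% FBS, penicillin and streptomycin, then differentiated with PMA. Test compound or vehicle (0.5% DMSO) added and preincubated 30 min at 37 °C. LPS (E. coli 0127:B8) then added and cells incubated 24 h at 37 °C, 5% CO2. Supernatant TNF-α and IL-6 measured by ELISA. Cytotoxicity checked in parallel by CCK-8. Percent inhibition versus control.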

The test system of assay [2] is THP-1. Kind of assay: Antiinflammatory activity in human THP1 cells assessed as inhibition of LPS-induced IL6 production at 10 uM after 24 hrs by ELISA. Conditions: THP-1, 24 h. Put shortly: as §1
(In general: In an ELISA, binding on a coated surface is turned into a signal by an enzyme label.)

In assay [3] the test system is Mycobacterium tuberculosis. Briefly: Antitubercular activity against Mycobacterium tuberculosis H37Rv ATCC 27294 at 6.25 ug/ml by microplate alamar blue assay. In outline:
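Primary screen against M. tuberculosis H37Rv (ATCC 27294) in BACTEC 12B medium by microplate Alamar Blue assay. Tested at 6.25 µg/mL or molar equivalent of the highest-MW compound in the congener series. Fluorescent compounds instead tested in the BACTEC 460 radiometric system.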

As usually defined, the inhibition is the percentage by which the read-out fell short of the control. Regarding `N#Cc1c(/C=C/c2ccccc2)c2cc(Cl)ccc2oc1=O`, the inhibition at 10 µM is 32% with THP-1 [1] and 87% with THP-1 [2]. In addition, testing at 6.25 µg/mL in assay [3] gave an inhibition of 55%.

For the compound `N#Cc1c(/C=C/c2ccc(F)cc2)c2cc(Cl)ccc2oc1=O`, the inhibition at 10 µM in the assay on THP-1 [1] stood at 0%; with THP-1 [2] it was 61%.

Regarding `N#Cc1c(/C=C/c2ccccc2Cl)c2cc(Cl)ccc2oc1=O`, the figures for the inhibition at 10 µM in the assay on THP-1 [1] and in the assay on THP-1 [2] were 0% and 19%, respectively.

As for `N#Cc1c(/C=C/c2cccc(Cl)c2)c2cc(Cl)ccc2oc1=O`, the inhibition at 10 µM worked out at 0% in the assay on THP-1 [1] and 21% in the assay on THP-1 [2]. In addition, the inhibition at 6.25 µg/mL in assay [3] amounted to 69%.

Turning to `N#Cc1c(/C=C/c2ccc(Cl)cc2)c2cc(Cl)ccc2oc1=O`, the inhibition at 10 µM in the assay on THP-1 [1] was 0%; in the assay on THP-1 [2], 4%.

`N#Cc1c(/C=C/c2cccc(Br)c2)c2cc(Cl)ccc2oc1=O`: the inhibition at 10 µM in the assay with THP-1 [1] amounted to 0%; with THP-1 [2], 2%. This compound also had an inhibition at 6.25 µg/mL in assay [3] of 23%.

With `N#Cc1c(/C=C/c2ccccc2[N+](=O)[O-])c2cc(Cl)ccc2oc1=O`, the inhibition at 10 µM in the assay on THP-1 [1] worked out at 0%; in the assay on THP-1 [2], 14%. The inhibition at 6.25 µg/mL in assay [3] was 11%.

Take `N#Cc1c(/C=C/c2cccc([N+](=O)[O-])c2)c2cc(Cl)ccc2oc1=O`: the inhibition at 10 µM came out at 0% in the assay with THP-1 [1] and 72% in the assay with THP-1 [2]. This compound also registered an inhibition at 6.25 µg/mL in assay [3] of 69%.

Take `N#Cc1c(/C=C/c2cccc(O)c2)c2cc(Cl)ccc2oc1=O`: the values for the inhibition at 10 µM in the assay on THP-1 [1] and with THP-1 [2] were 23% and 39%, respectively.

On to `N#Cc1c(/C=C/c2ccc(O)cc2)c2cc(Cl)ccc2oc1=O`, for which the inhibition at 10 µM in the assay with THP-1 [1] came out at 0%; in the assay on THP-1 [2], 73%.

As for `COc1ccccc1/C=C/c1c(C#N)c(=O)oc2ccc(Cl)cc12`, the figures for the inhibition at 10 µM with THP-1 [1] and in the assay with THP-1 [2] were 19% and 17%, respectively. Besides, in assay [3], the inhibition at 6.25 µg/mL was 24%.

For `COc1ccc(/C=C/c2c(C#N)c(=O)oc3ccc(Cl)cc23)cc1`, testing at 6.25 µg/mL in assay [3] gave an inhibition of 33%.

Consider `COc1ccc(/C=C/c2c(C#N)c(=O)oc3ccc(Cl)cc23)cc1OC`, for which the inhibition at 10 µM in the assay with THP-1 [1] is 0%; in the assay on THP-1 [2] it was 40%. Moreover, the inhibition at 6.25 µg/mL in assay [3] was determined as 63%.

Regarding `COc1cc(/C=C/c2c(C#N)c(=O)oc3ccc(Cl)cc23)cc(OC)c1OC`, the inhibition at 10 µM in the assay with THP-1 [1] came out at 38%; with THP-1 [2] it was 8%. Moreover, in assay [3], the inhibition at 6.25 µg/mL came out at 87%.

Turning to `N#Cc1c(/C=C/c2cccc(Oc3ccccc3)c2)c2cc(Cl)ccc2oc1=O`, the inhibition at 10 µM with THP-1 [1] is 0%; with THP-1 [2], 11%. At 6.25 µg/mL the inhibition in assay [3] was 72%.

With `CSc1ccc(/C=C/c2c(C#N)c(=O)oc3ccc(Cl)cc23)cc1`, the inhibition at 10 µM with THP-1 [1] is 0%; in the assay with THP-1 [2], 15%.

Regarding `C=Cc1ccccc1/C=C/c1c(C#N)c(=O)oc2ccc(Cl)cc12`, the inhibition at 10 µM with THP-1 [1] was determined as 52%; in the assay on THP-1 [2], 0%.

`N#Cc1c(/C=C/c2c3ccccc3cc3ccccc23)c2cc(Cl)ccc2oc1=O`: testing at 6.25 µg/mL in assay [3] gave an inhibition of 81%.

`N#Cc1c(/C=C/c2ccco2)c2cc(Cl)ccc2oc1=O`: the inhibition at 10 µM in the assay with THP-1 [1] worked out at 9%; in the assay on THP-1 [2], 0%. The same compound had an inhibition at 6.25 µg/mL in assay [3] of 63%.

In the case of `N#Cc1c(/C=C/c2c[nH]c3ccccc23)c2cc(Cl)ccc2oc1=O`, the inhibition at 10 µM in the assay on THP-1 [1] came to 31%; in the assay on THP-1 [2] it was 0%.

Take `CN(C)c1ccc(/C=C/c2c(C#N)c(=O)oc3ccc(Cl)cc23)cc1`: the inhibition at 10 µM in the assay with THP-1 [1] is 33%; in the assay on THP-1 [2], 0%. In assay [3], this compound gave an inhibition at 6.25 µg/mL of 79%.

In the case of `COc1cccc(/C=C/c2c(C#N)c(=O)oc3ccc(Cl)cc23)c1`, the results for the inhibition at 10 µM with THP-1 [1] and in the assay with THP-1 [2] were 73% and 0%, respectively. The inhibition at 6.25 µg/mL in assay [3] amounted to 31%.
